Reference: ChEMBL document CHEMBL1221166, “Molecular basis of inverse agonism in a G protein-coupled receptor” (Nat Chem Biol, 2005)
Active and inactive are the calls of the source. The calls are words filed in the database; no cut-off is given here.

Each molecule was assayed against T1, Alpha-2A adrenergic receptor (Homo sapiens) (UniProt P08913) (assay: Inverse agonist activity at adrenergic alpha2A receptor expressed in HEK293 cells coexpressing yellow fluorescent and cyan fluorescent protein assessed as increase in resonance signal at 100 uM by FRET assay).
T1 sequence (whole entry): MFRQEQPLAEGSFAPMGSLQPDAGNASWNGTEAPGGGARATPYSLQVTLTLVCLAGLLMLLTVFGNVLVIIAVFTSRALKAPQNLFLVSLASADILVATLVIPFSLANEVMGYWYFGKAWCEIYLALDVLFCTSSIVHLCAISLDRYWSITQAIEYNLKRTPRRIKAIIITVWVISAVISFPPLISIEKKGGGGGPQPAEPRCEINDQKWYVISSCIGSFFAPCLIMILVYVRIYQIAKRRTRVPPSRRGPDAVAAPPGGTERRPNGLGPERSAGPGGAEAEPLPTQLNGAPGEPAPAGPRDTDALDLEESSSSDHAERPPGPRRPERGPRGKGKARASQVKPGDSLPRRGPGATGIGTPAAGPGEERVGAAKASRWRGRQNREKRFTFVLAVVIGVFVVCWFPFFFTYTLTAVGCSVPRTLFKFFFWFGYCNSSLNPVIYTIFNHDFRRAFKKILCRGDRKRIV
Type: functional, cell-based
Summary of the method: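 Single HEK293 cells expressing α2AAR tagged with CFP/YFP were grown on coverslips and kept at room temperature. They were continuously superfused with HEPES buffer at pH 7.4 (137 mM NaCl, 0.1% BSA), and ligand was applied by solenoid-valve rapid superfusion. YFP and CFP emissions were recorded by dual-emission photometry on a 100× oil objective. FRET was taken as the spillover-corrected ratio FYFP/FCFP, with photobleaching drift subtracted where needed.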

| Activity | SMILES |
| --- | --- |
| Active | COC1(C2=NCCN2)COc2ccccc2O1 (stereo unspecified) |
| Active | CN1CC[C@]2(CCN3CCc4c(oc5ccccc45)[C@@H]3C2)N(C)C1=O |

Each molecule was assayed against T1, Alpha-2A adrenergic receptor (Homo sapiens) (assay: Partial agonist activity at adrenergic alpha2A receptor expressed in HEK293 cells coexpressing yellow fluorescent and cyan fluorescent protein assessed as effect on kinetics of receptor conformational change by FRET assay).
Type: functional, cell-based
Summary of the method: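 HEK293 cells expressing α2AAR tagged with CFP/YFP were superfused rapidly with ligand at room temperature. The time course of the corrected FYFP/FCFP ratio was fitted with a monoexponential equation to give kobs. kobs was then plotted against the percentage FRET change.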

| Activity | SMILES |
| --- | --- |
| Active | Cc1cc(C(C)(C)C)c(O)c(C)c1CC1=NCCN1 |
| Active | NCCc1ccc(O)c(O)c1 |
| Active | Clc1cccc(Cl)c1NC1=NCCN1 |
| Active | COc1nc(C)nc(Cl)c1NC1=NCCN1 |
